Laboratory results taken from ChEMBL document CHEMBL1141864, “Structure-activity relationships in 1,4-benzodioxan-related compounds. 8.(1) {2-[2-(4-chlorobenzyloxy)phenoxy]ethyl}-[2-(2,6-dimethoxyphenoxy)ethyl]amine (clopenphendioxan) as a tool to highlight the involvement of alpha1D- and alpha1B-adrenoreceptor subtypes in the regulation of human PC-3 …” (J Med Chem, 2005).
The source made the active and inactive calls. No cut-off for these calls is given here.

Assays:
[1] = target: T1, Alpha-1A adrenergic receptor (Homo sapiens, UniProt P35348); experiment: Displacement of [3H]prazosin from cloned human ADRA1A expressed in CHO cells; format: cell-based
T1 sequence (P35348 whole entry): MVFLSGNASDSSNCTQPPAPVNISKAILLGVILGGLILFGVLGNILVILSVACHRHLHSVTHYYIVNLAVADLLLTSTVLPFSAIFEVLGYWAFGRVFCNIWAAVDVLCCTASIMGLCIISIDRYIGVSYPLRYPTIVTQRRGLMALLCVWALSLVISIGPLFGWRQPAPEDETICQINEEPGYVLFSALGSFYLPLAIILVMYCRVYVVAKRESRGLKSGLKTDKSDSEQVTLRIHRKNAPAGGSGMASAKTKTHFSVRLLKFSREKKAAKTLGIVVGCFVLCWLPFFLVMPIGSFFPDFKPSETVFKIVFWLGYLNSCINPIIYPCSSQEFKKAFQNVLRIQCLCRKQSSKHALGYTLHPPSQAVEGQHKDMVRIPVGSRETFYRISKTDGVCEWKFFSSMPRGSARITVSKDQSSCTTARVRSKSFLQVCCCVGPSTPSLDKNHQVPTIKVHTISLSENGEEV

[2] = target: T2, Alpha-1A adrenergic receptor (Rattus norvegicus) (UniProt P43140); experiment: ADRA1A blocking activity assessed by antagonism of (-)-NE induced contractions on isolated rat prostatic vas deferens; format: functional, tissue-based
T2 sequence (whole entry): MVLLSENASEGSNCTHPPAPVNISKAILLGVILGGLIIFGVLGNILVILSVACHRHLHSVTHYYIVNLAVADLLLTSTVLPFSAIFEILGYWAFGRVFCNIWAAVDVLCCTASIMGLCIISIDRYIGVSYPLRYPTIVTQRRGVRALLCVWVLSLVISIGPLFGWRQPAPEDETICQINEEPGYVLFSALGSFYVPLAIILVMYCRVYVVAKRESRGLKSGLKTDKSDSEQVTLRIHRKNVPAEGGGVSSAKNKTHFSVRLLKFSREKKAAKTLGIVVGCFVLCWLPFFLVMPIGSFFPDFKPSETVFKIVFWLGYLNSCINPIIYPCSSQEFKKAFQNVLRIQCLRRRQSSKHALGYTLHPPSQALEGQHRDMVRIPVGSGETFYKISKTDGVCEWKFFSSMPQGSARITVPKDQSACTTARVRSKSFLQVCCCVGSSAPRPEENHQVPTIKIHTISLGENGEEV
How it was run: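 Isolated rat tissue: each antagonist concentration tested four times over 0.01–1 μM; pK_B calculated by van Rossum method from shifts of (-)-noradrenaline contraction curves (vas deferens, α1A; thoracic aorta, α1D) or (-)-phenylephrine contraction curves (spleen, α1B).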

[3] = target: T3, 5-hydroxytryptamine receptor 1A (Homo sapiens) (UniProt P08908); experiment: Agonist efficacy towards cloned human 5HT1A receptor by [35SGTP]gammaS binding in HeLa cells; format: cell-based
T3 sequence (whole entry): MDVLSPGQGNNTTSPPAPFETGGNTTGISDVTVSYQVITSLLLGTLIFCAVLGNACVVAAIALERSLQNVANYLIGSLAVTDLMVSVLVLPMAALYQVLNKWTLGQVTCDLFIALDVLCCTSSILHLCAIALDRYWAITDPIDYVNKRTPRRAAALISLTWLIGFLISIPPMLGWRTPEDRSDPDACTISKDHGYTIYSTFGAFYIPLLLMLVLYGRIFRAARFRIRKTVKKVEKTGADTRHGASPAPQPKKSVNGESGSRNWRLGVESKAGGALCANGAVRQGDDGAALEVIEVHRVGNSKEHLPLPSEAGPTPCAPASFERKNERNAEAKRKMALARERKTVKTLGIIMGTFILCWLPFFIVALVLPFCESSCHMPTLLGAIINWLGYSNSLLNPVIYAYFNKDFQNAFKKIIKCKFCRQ

[4] = target: T3, 5-hydroxytryptamine receptor 1A (Homo sapiens); experiment: Maximum response towards cloned human 5HT1A receptor
PC-3 [5] = experiment: Cytotoxic activity on human PC3 prostate cancer cells by SRB assay; format: functional; conditions: for GI50 / TGI / LC50 (50% lethal concentration): Homo sapiens, PC-3
How it was run: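 NCI-protocol SRB assay on PC-3 cells grown in DMEM/10% FBS/2 mM glutamine. Seeded 24 h, then compounds in medium for 48 h at 37 °C, 5% CO2, in quadruplicate. A time-zero plate was read. Cells TCA-fixed, stained with 0.4% SRB, absorbance at 520 nm. GI50, TGI and LC50 interpolated from % growth versus log concentration.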

PC-3 [6] = experiment: Inhibition of NE-induced increase of PC3 cell proliferation using ELISA BrdU; format: functional, cell-based; conditions: Homo sapiens
How it was run: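 PC-3 cells (7×10^4/well) plated 24 h, then given noradrenaline (0–50 μM) alone or with antagonist (1 μM, or 0.5 μM for one compound) for 16 h. BrdU added for the last 4 h and read by colorimetric ELISA as % growth; mean ± SD of three experiments.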

Row | SMILES | Ki [1] [nM] | pKb [2] | pD2 [3] | %max [4] [%] | Activity (PC-3 [5]) [%] | GI50 (PC-3 [5]) [µM] | TGI (PC-3 [5]) [µM] | LC50 (50% lethal concentration) (PC-3 [5]) [µM] | Activity (PC-3 [6])
1 | COc1cccc(OC)c1OCCNCCOc1ccccc1OCc1cccc([N+](=O)[O-])c1 | 0.316 | 8.85 | 7.16 | 44.4 | <50 | 13.2 | 38.9 |  | 
2 | COc1cccc(OC)c1OCCNCCOc1ccccc1OCc1cccc(C)c1 | 0.398 | 8.3 |  |  |  | 12 | 32.3 | 87.1 | 
3 | COc1cccc(OC)c1OCCNCCOc1ccccc1OCc1ccccc1C | 1.58 | 7.81 | 6.96 | 75.6 | <50 | 11.5 | 33.9 |  | 
4 | COc1cccc(OC)c1OCCNCCOc1ccccc1OCc1ccccc1 | 0.468 | 8.39 | 7.11 | 45.7 |  | 26.9 | 76.9 | 193 | Active
5 | COc1ccc(COc2ccccc2OCCNCCOc2c(OC)cccc2OC)cc1 | 2 | 8.54 | 7.92 | 21.6 | <50 | 8.5 | 34.7 |  | 
6 | COc1cccc(OC)c1OCCNCCOc1ccccc1OCc1ccccc1Cl | 1.41 | 8.56 | 7.31 | 74.4 |  | 5.4 | 17.8 | 58.9 | 
7 | COc1cccc(OC)c1OCCNCCOc1ccccc1OCc1ccc([N+](=O)[O-])cc1 | 1.26 | 8.58 | 6.15 | 79.1 | <50 | 12 | 43.6 |  | 
8 | COc1cccc(OC)c1OCCNCCOc1ccccc1OCc1ccccc1[N+](=O)[O-] | 7.94 | 8.2 |  |  |  | 13.2 | 34.7 | 95.5 | 
9 | COc1cccc(OC)c1OCCNCCOc1ccccc1OCc1ccc(Cl)cc1 [CLOPENPHENDIOXAN] | 0.251 | 8.17 | 6.98 | 60 |  | 2.4 | 14.5 | 52.5 | Active
10 | COc1ccccc1COc1ccccc1OCCNCCOc1c(OC)cccc1OC | 2 | 8.53 |  |  |  | 8.9 | 30.2 | 100 | 
11 | COc1cccc(COc2ccccc2OCCNCCOc2c(OC)cccc2OC)c1 | 2 | 8.3 |  |  |  | 2.5 | 15.1 | 61.7 | 
12 | COc1cccc(OC)c1OCCNCCOc1ccccc1OCc1cccc(Cl)c1 | 0.251 | 8.12 | 7.15 | 67.1 |  | 5.9 | 20.4 | 58.9 | 
13 | COc1cccc(OC)c1OCCNCCOc1ccccc1OCc1ccc(C)cc1 | 2 | 8.23 |  |  |  | 7.8 | 27.5 | 61.7 | 
